Data: ChEMBL document CHEMBL1132352, “5'-Phosphoramidates and 5'-diphosphates of 2'-O-allyl-beta-D-arabinofuranosyluracil, -cytosine, and -adenine: inhibition of ribonucleotide reductase” (J Med Chem, 1999)

Experiments:
Assay type in all cases: functional, cell-based
CCRF-CEM [1] = assay: The compound was tested for cytostatic activity against CEM cells; conditions: Homo sapiens
Procedure, shortened: (§1)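 Human T4-lymphocyte CEM or Molt cells were seeded at 5–7.5 × 10⁴ cells per well with test compound. They grew for 72 h at 37 °C in humidified, CO₂-controlled air and were then counted with a Coulter counter. IC50 is the compound concentration that cut viable cell number by 50%.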

MOLT-4 = assay: The compound was tested for cytostatic activity against human T4-lymphocyte molt(molt 4/C8); procedure, shortened: as §1
FM3A [2] = assay: The compound was tested for cytostatic activity against mammary FM3A cells; conditions: Mus musculus
Procedure, shortened: (§2)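 Murine L1210 leukemia or FM3A mammary carcinoma cells went in at 5–7.5 × 10⁴ per well alongside test compound. Proliferation ran 48 h at 37 °C in a humidified CO₂-controlled atmosphere, followed by Coulter counter cell counts. IC50 is the concentration reducing viable cells by 50%.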

L1210 = assay: The compound was tested for cytostatic activity against murine leukemia L1210 cells; conditions: Mus musculus; procedure, shortened: as §2
CCRF-CEM [3] = assay: The compound was tested for cytostatic activity against human CEM cells; procedure, shortened: as §1
FM3A [4] = assay: The compound was tested for cytostatic activity against murine mammary FM3A cells; conditions: Mus musculus; procedure, shortened: as §2

SMILES | IC50 (CCRF-CEM [1]) | IC50 (MOLT-4) | IC50 (FM3A [2]) | IC50 (L1210) | IC50 (CCRF-CEM [3]) | IC50 (FM3A [4])
C=CCO[C@H]1[C@H](O)[C@@H](CO)O[C@H]1n1cnc2c(N)ncnc21 | 79 µM | 285 µM | 316 µM | 181 µM |  | 
C=CCO[C@H]1[C@H](O)[C@@H](COP(=O)(NC(C)C(=O)OCC)Oc2ccccc2)O[C@H]1n1ccc(=O)[nH]c1=O (stereo not given in full) | > 200 µM | > 200 µM | > 200 µM | > 200 µM |  | 
C=CCO[C@H]1[C@H](O)[C@@H](CO)O[C@H]1n1ccc(N)nc1=O | 61 µM | > 500 µM | 325 µM | 38 µM |  | 
C=CCO[C@H]1[C@H](O)[C@@H](CO)O[C@H]1n1ccc(=O)[nH]c1=O |  | > 500 µM |  | > 500 µM | > 500 µM | > 500 µM
C=CCO[C@H]1[C@H](O)[C@@H](COP(=O)(NC(C)C(=O)OCC)Oc2ccccc2)O[C@H]1n1ccc(N)nc1=O (stereo not given in full) | > 200 µM | > 200 µM | > 200 µM | > 200 µM |  | 
